# Active and inactive are the calls of the source.
# Test system: Mus musculus
# Assay: Antidepressant activity in Swiss-Webster mouse assessed as prevention of reserpine-induced ptosis at 10 to 50 mg/kg, ip
# Assay type: functional, organism-based
row,SMILES,Activity
1,Cc1cccc2[nH]c3c(c12)CC(N(C)C)CC3 (stereo not drawn),Active
2,CN(C)C1CCc2[nH]c3ccccc3c2C1 (stereo not drawn) [CYCLINDOLE],Active
3,CN(C)CCCN1c2ccccc2CCc2ccccc21,Active

# Test system: Mus musculus
# Assay: Antidepressant activity in Swiss-Webster mouse assessed as prevention of reserpine-induced ptosis at 30 to 50 mg/kg, ip
# Assay type: functional, organism-based
row,SMILES,Activity
1,CN(C)C1CCc2[nH]c3c(F)cc(F)cc3c2C1 (stereo not drawn) [FLUCINDOLE],inactive

# Test system: Mus musculus
# Assay: Antidepressant activity in Swiss-Webster mouse assessed as prevention of reserpine-induced ptosis at 1 to 50 mg/kg, ip
# Assay type: functional, organism-based
# Procedure, shortened: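 Male Swiss-Webster mice (18-24 g) given test compounds intraperitoneally at 50, 30, 10, 1 and 0.5 mg/kg (free base), then scored for reserpine-induced ptosis. Active means a statistically significant decrease in ptosis (p < 0.05, two-tailed).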
row,SMILES,Activity
1,CN(C)CCCN1c2ccccc2Sc2ccc(Cl)cc21 [CHLORPROMAZINE],inactive

# Test system: Mus musculus
# Assay: Antidepressant activity in Swiss-Webster mouse assessed as prevention of reserpine-induced ptosis at 30 mg/kg, ip
# Assay type: functional, organism-based
# Design: dose 30 mg/kg
row,SMILES,Activity
1,CN(C)C1CCc2[nH]c3cccc(C(F)(F)F)c3c2C1 (stereo not drawn),Active
2,Cc1ccc(C)c2c3c([nH]c12)CCC(N(C)C)C3 (stereo not drawn),Active
3,Cc1cc(Cl)cc2[nH]c3c(c12)CC(N(C)C)CC3 (stereo not drawn),Active
4,COc1ccc2c3c([nH]c2c1)CCC(N(C)C)C3 (stereo not drawn),Active
5,CN(C)C1CCc2[nH]c3c(F)cc(F)cc3c2C1 (stereo not drawn) [FLUCINDOLE],inactive
6,COc1ccc(Cl)c2c3c([nH]c12)CCC(N(C)C)C3 (stereo not drawn),Active
7,CCOC(=O)c1cccc2[nH]c3c(c12)CC(N(C)C)CC3 (stereo not drawn),Active
8,NC1CCc2[nH]c3ccccc3c2C1 (stereo not drawn),Active
9,CCn1c2c(c3ccccc31)CC(N(C)C)CC2 (stereo not drawn),Active
10,CNC1CCc2[nH]c3ccccc3c2C1 (stereo not drawn),Active

# Test system: Mus musculus
# Assay: Antidepressant activity in Swiss-Webster mouse assessed as prevention of reserpine-induced ptosis at 10 mg/kg, ip
# Assay type: functional, organism-based
# Design: dose 10 mg/kg
row,SMILES,Activity
1,Cc1ccc(F)c2[nH]c3c(c12)CC(N(C)C)CC3 (stereo not drawn),Active
2,CN(C)C1CCc2[nH]c3cccc(F)c3c2C1 (stereo not drawn),Active
3,CC(=O)NC1CCc2[nH]c3ccccc3c2C1 (stereo not drawn),inactive
4,COc1ccc2[nH]c3c(c2c1)CC(N(C)C)CC3 (stereo not drawn),inactive
5,CN(C)C1CCc2c(c3ccccc3n2Cc2ccccc2)C1 (stereo not drawn),inactive
6,CCc1cccc2c3c([nH]c12)CCC(N(C)C)C3 (stereo not drawn),Active
7,Cc1cccc2[nH]c3c(c12)CC(N(C)C)CC3 (stereo not drawn),Active
8,CN(C)C1CCc2c(c3ccccc3n2C)C1 (stereo not drawn),inactive
9,CN(C)C1CCc2c(c3ccccc3n2Cc2ccc(Cl)cc2)C1 (stereo not drawn),inactive
10,CN(C)CCn1c2c(c3ccccc31)CC(N(C)C)CC2 (stereo not drawn),inactive
11,CN(C)C1CCc2[nH]c3ccccc3c2C1 (stereo not drawn) [CYCLINDOLE],Active
12,CCCc1cccc2c3c([nH]c12)CCC(N(C)C)C3 (stereo not drawn),Active
13,CCCCNC1CCc2[nH]c3ccccc3c2C1 (stereo not drawn),inactive
14,CCNC1CCc2[nH]c3ccccc3c2C1 (stereo not drawn),inactive
15,Cc1ccc2c3c([nH]c2c1)CCC(N(C)C)C3 (stereo not drawn),Active
16,CCOC(=O)Cn1c2c(c3ccccc31)CC(N(C)C)CC2 (stereo not drawn),Active
17,CCCNC1CCc2[nH]c3ccccc3c2C1 (stereo not drawn),inactive
18,Cc1cc(Cl)c2c3c([nH]c2c1)CCC(N(C)C)C3 (stereo not drawn),Active
19,CN(C)CCCn1c2c(c3ccccc31)CC(N(C)C)CC2 (stereo not drawn),inactive
20,CNC1CCc2[nH]c3cccc(C)c3c2C1 (stereo not drawn),Active

# Test system: Mus musculus
# Assay: Antidepressant activity in Swiss-Webster mouse assessed as prevention of reserpine-induced ptosis at 50 mg/kg, ip
# Assay type: functional, organism-based
# Design: dose 50 mg/kg
row,SMILES,Activity
1,CN(C)C1CCc2[nH]c3c(Cl)cc(Cl)cc3c2C1 (stereo not drawn),inactive
2,CNC1CCc2[nH]c3c(F)cc(F)cc3c2C1 (stereo not drawn),inactive
3,CCc1cccc2[nH]c3c(c12)CC(N(C)C)CC3 (stereo not drawn),Active
4,CN(C)C1CCc2[nH]c3c(F)cccc3c2C1 (stereo not drawn),inactive
5,c1ccc(N2CCN(C3CCc4[nH]c5ccccc5c4C3)CC2)cc1 (stereo not drawn),inactive
6,CNC1CCc2[nH]c3cc(C)ccc3c2C1 (stereo not drawn),Active
7,CN(C)C1CCc2[nH]c3c(C(F)(F)F)cccc3c2C1 (stereo not drawn),inactive
8,c1ccc2c3c([nH]c2c1)CCC(N1CCCC1)C3 (stereo not drawn),inactive
9,CN(C)C1CCc2c(c3ccccc3n2CCC(=O)O)C1 (stereo not drawn),inactive
10,NC1CCc2[nH]c3c(F)cc(F)cc3c2C1 (stereo not drawn),inactive
11,CN(C)C1CCc2[nH]c3ccc(O)cc3c2C1 (stereo not drawn),Active
12,Fc1cc(F)c2[nH]c3c(c2c1)CC(N1CCCCC1)CC3 (stereo not drawn),inactive
13,Cc1ccc2[nH]c3c(c2c1)CC(N(C)C)CC3 (stereo not drawn),inactive
14,C=CCn1c2c(c3ccccc31)CC(N(C)C)CC2 (stereo not drawn),inactive
15,CN(C)C1CCc2[nH]c3c(Cl)c(Cl)ccc3c2C1 (stereo not drawn),Active
16,CN(C)C1CCc2[nH]c3c(Br)cccc3c2C1 (stereo not drawn),inactive
17,CN(C)C1CCc2[nH]c3cc(F)ccc3c2C1 (stereo not drawn),inactive
18,CN(C)C1CCc2[nH]c3c(O)cccc3c2C1 (stereo not drawn),inactive
19,COc1cc2[nH]c3c(c2cc1OC)CC(N(C)C)CC3 (stereo not drawn),inactive
20,Cc1cccc2c1c1c(n2C)CCC(N(C)C)C1 (stereo not drawn),Active
21,Cc1cc(C)c2c3c([nH]c2c1)CCC(N(C)C)C3 (stereo not drawn),Active
22,CN(C)C1CCc2[nH]c3ccc(C(=O)O)cc3c2C1 (stereo not drawn),inactive

row,SMILES,Activity
1,CN(C)C1CCc2[nH]c3ccc(Oc4ccccc4)cc3c2C1 (stereo not drawn),inactive
2,CSc1cccc2c3c([nH]c12)CCC(N(C)C)C3 (stereo not drawn),inactive
3,CN(C(=O)c1ccccc1)C1CCc2[nH]c3c(F)cc(F)cc3c2C1 (stereo not drawn),inactive
4,CN(C)C1CCc2[nH]c3ccc(F)cc3c2C1 (stereo not drawn),inactive
5,c1ccc2c3c([nH]c2c1)CCC(N1CCCCC1)C3 (stereo not drawn),inactive
6,CN(C)C1CCc2c(c3ccccc3n2CC(=O)O)C1 (stereo not drawn),inactive
7,CCN(CC)CCNC1CCc2[nH]c3ccccc3c2C1 (stereo not drawn),inactive
8,Cc1cc(C)c2[nH]c3c(c2c1)CC(N(C)C)CC3 (stereo not drawn),inactive
9,CN(C)C1CCc2[nH]c3c(Cl)cccc3c2C1 (stereo not drawn),inactive
10,CN(C)C1CCc2[nH]c3c(-c4ccccc4)cccc3c2C1 (stereo not drawn),Active
11,COc1cc(C(=O)OCCn2c3c(c4ccccc42)CC(N(C)C)CC3)cc(OC)c1OC (stereo not drawn),inactive
12,CN(C)C1CCc2[nH]c3ccc(OCc4ccccc4)cc3c2C1 (stereo not drawn),inactive
13,Cc1ccc(Cl)c2[nH]c3c(c12)CC(N(C)C)CC3 (stereo not drawn),Active
14,CCOC(=O)CCn1c2c(c3ccccc31)CC(N(C)C)CC2 (stereo not drawn),inactive
15,CN(C)C1CCc2[nH]c3c(OCc4ccccc4)cccc3c2C1 (stereo not drawn),inactive
16,COc1cccc2c3c([nH]c12)CCC(N(C)C)C3 (stereo not drawn),inactive
17,Cc1cccc2c3c([nH]c12)CCC(N(C)C)C3 (stereo not drawn),inactive
18,Cc1cc2[nH]c3c(c2cc1C)CC(N(C)C)CC3 (stereo not drawn),Active
19,CN(Cc1ccccc1)C1CCc2[nH]c3c(F)cc(F)cc3c2C1 (stereo not drawn),inactive
20,c1ccc2c3c([nH]c2c1)CCC(N1CCOCC1)C3 (stereo not drawn),inactive
21,CN(C)C1CCc2[nH]c3cc(O)ccc3c2C1 (stereo not drawn),inactive

# Test system: Rattus norvegicus
# Assay: Antipsychotic activity in po dosed Sprague-Dawley rat assessed as prevention of d-amphetamine-induced stereotyped behavior measured for 1 min after 90, 100, and 110 mins injection of amphetamine
# Assay type: functional
# Procedure, shortened: (§1)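 Male Sprague-Dawley rats, 100-130 g, given compound orally at graded doses (free base), starting at 32 mg/kg, 4 h before d-amphetamine sulfate sc at 3.7 mg/kg (free base). One-minute observations at 90, 100 and 110 min. ED50 with confidence limits calculated.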
row,SMILES,ED50
1,CN(C)CCCN1c2ccccc2Sc2ccc(Cl)cc21 [CHLORPROMAZINE],8.6 mg/kg
2,CN(C)C1CCc2[nH]c3c(F)cc(F)cc3c2C1 (stereo not drawn) [FLUCINDOLE],1.4 mg/kg
3,CN(C)C1CCc2[nH]c3ccccc3c2C1 (stereo not drawn) [CYCLINDOLE],10.3 mg/kg

# Test system: Rattus norvegicus
# Assay: Antipsychotic activity in Sprague-Dawley rat assessed as prevention of d-amphetamine-induced stereotyped behavior at 32 mg/kg, po measured for 1 min after 90, 100, and 110 mins injection of amphetamine
# Assay type: functional, organism-based
# Design: dose 32 mg/kg
# Procedure, shortened: as §1
row,SMILES,Activity
1,Cc1cccc2[nH]c3c(c12)CC(N(C)C)CC3 (stereo not drawn),inactive
2,CN(C)CCCN1c2ccccc2CCc2ccccc21,inactive

# — ChEMBL document CHEMBL3272100, “3-Aminotetrahydrocarbazoles as a new series of central nervous system agents” (1977)
